The values that follow come from ChEMBL document CHEMBL1255250, “Microbicidal properties and cytocidal selectivity of rhesus macaque theta defensins” (Antimicrob Agents Chemother, 2008).

Active and inactive are the calls of the source. The rule behind the calls is not given here.

For data set [1], the system named is Hs68. The data set can be described thus: Cytotoxicity against human HS68 cells at 50 ug/ml by MTT assay in presence of 10% FBS. The class given is cell-based. Put shortly: (§1)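 HS68 fibroblasts were grown in DMEM with 10% FBS and penicillin/streptomycin at 37°C and 5% CO2. Cells were seeded at 5 × 10^3 per well for 18 h. Medium was then switched to antibiotic-free DMEM with 0.4% or 10% FBS, as each line states, and peptide was added at 0–100 μg/ml for 1 h at 37°C. Wells were refed with growth medium and read by MTT in triplicate against no-peptide wells.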
In general terms: Formazan colour is commonly taken as a measure of viable cells.

Data set [2] deals with Candida albicans. The data set can be described thus: Microbicidal activity against Candida albicans 16820 using PIPES buffer in presence of NaCl. The class given is functional, organism-based. Put shortly: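 Log-phase C. albicans was incubated with peptide in 10 mM PIPES, pH 7.4, supplemented with NaCl, for 2 h at 37°C. Survivors were plated on Sabouraud dextrose agar and counted after 18–24 h at 37°C.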

Data set [3] in a line: Selectivity index, ratio of MMC for Staphylococcus aureus 502a to hemolytic activity for human erythrocytes.
The test system of data set [4] is Staphylococcus aureus. Kind of data set: Microbicidal activity against Staphylococcus aureus 502a in presence of 1.2 mM Calcium ions. The class given is functional, organism-based.
Data set [5] is described as follows: Toxicity in human Erythrocyte assessed as concentration required to achieve 3% hemolysis. The class given is cell-based.
In data set [6] the test system is Staphylococcus aureus. The data set can be described thus: Microbicidal activity against Staphylococcus aureus 502a. The class given is functional. Summed up:
(§2)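 Log-phase organisms (1–2 × 10^6 CFU/ml) were exposed to serially diluted peptide (0.05–10.0 μg/ml final) in 10 mM PIPES, pH 7.4, with 5 mM glucose for 2 h at 37°C. Aliquots were serially diluted 1:10 to 1:10^6 in Trypticase soy or Sabouraud broth and grown 24–48 h at 37°C. MMC was the lowest concentration giving 99.9% viability loss in at least two experiments.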

For data set [7], the system named is Staphylococcus aureus. Kind of data set: Microbicidal activity against Staphylococcus aureus 502a at 5 ug/ml in presence of <= 80 mM NaCl. The class given is functional, organism-based. Put shortly:
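S. aureus in log phase was incubated with 5 μg/ml peptide in 10 mM PIPES, pH 7.4, containing increasing NaCl for 2 h at 37°C. Killing was determined by colony counting and expressed as a percentage of killing in buffer alone.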

The subject of data set [8] is Escherichia coli. The data set can be described thus: Microbicidal activity against Escherichia coli ML35 assessed as induction of cytoplasmic membrane permeabilization at 1 ug/ml. The class given is functional, organism-based. Put shortly: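 Log-phase E. coli ML35 (1–2 × 10^6 CFU/ml) was incubated with peptide (0–8 μg/ml final) in 10 mM PIPES, pH 7.4, containing 3 mM ONPG. ONPG hydrolysis was followed at 405 nm for 60 min. The rate was taken as the highest kinetic slope and corrected for peptide inhibition of β-galactosidase measured cell-free.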

For data set [9], the system named is Candida albicans. Kind of data set: Microbicidal activity against Candida albicans 16820 in presence of 0.8 mM Magnesium ions. The class given is functional, organism-based. Summed up:
(§3)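 Log-phase E. coli ML35 or C. albicans was incubated with increasing peptide concentrations in 10 mM PIPES, pH 7.4. The buffer contained 1.2 mM CaCl2 and 0.8 mM MgCl2, or no added divalent salts. Incubation was 2 h at 37°C, and survivors were counted as colonies.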

Data set [10] relates to Escherichia coli. The data set can be described thus: Microbicidal activity against Escherichia coli ML35 at 16 ug/ml in presence of 10% heat-inactivated human serum. The class given is functional, organism-based. Summed up:
(§4)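 Human serum was heat-inactivated at 55°C for 30 min and clarified by centrifugation. E. coli was then exposed to a dose series of peptide in 10 mM PIPES, pH 7.4, with 10% of this serum. Killing was counted as colonies and expressed relative to incubations without serum.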

Data set [11] relates to Staphylococcus aureus. Kind of data set: Microbicidal activity against Staphylococcus aureus 502a using 10 mM PIPES buffer in presence of 154 mM NaCl. The class given is functional, organism-based. Put shortly:
(§5)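 Log-phase S. aureus was exposed to increasing peptide concentrations for 2 h at 37°C. Buffer was 10 mM PIPES, Tris-HCl or sodium phosphate, pH 7.4, with or without 154 mM NaCl. Killing was read by colony counting.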

Data set [12] deals with Hs68. Kind of data set: Cytotoxicity against human HS68 cells at 100 ug/ml in presence of 10% FBS by MTT assay. The class given is cell-based. Put shortly: as §1
Data set [13] has as its system Escherichia coli. The data set can be described thus: Microbicidal activity against Escherichia coli ML35 in presence of 0.8 mM Magnesium ions. The class given is functional, organism-based. Put shortly:
as §3

Data set [14] can be described thus: Inhibition of beta-galactosidase in cell-free system assessed as inhibition of o-nitrophenyl-beta-d-galactopyranoside hydrolysis.
Data set [15] addresses Beta-galactosidase (Escherichia coli) (UniProt Q8VNN2). Kind of data set: Inhibition of Escherichia coli ML35 Beta-galactosidase assessed as inhibition of o-nitrophenyl-beta-d-galactopyranoside hydrolysis at 4 ug/ml.
Data set [16] has as its system Candida albicans. The data set can be described thus: Microbicidal activity against Candida albicans 16820 assessed as log reduction in microbial count at 10 ug/ml using PIPES buffer.
Data set [17] relates to Escherichia coli. Kind of data set: Microbicidal activity against Escherichia coli ML35 in presence of 1.2 mM Calcium ions. The class given is functional, organism-based. Put shortly:
as §3

Data set [18] relates to Staphylococcus aureus. Kind of data set: Microbicidal activity against Staphylococcus aureus 502a using 10 mM Tris-HCl buffer in presence of 154 mM NaCl. The class given is functional, organism-based. Summed up: as §5
For data set [19], the system named is Staphylococcus aureus. Kind of data set: Microbicidal activity against Staphylococcus aureus 502a using 10 mM sodium phosphate buffer in presence of 154 mM NaCl. The class given is functional, organism-based. Summed up:
as §5

In data set [20] the test system is Candida albicans. The data set can be described thus: Microbicidal activity against Candida albicans 16820. The class given is functional. Summed up:
as §2

The subject of data set [21] is Escherichia coli. The data set can be described thus: Microbicidal activity against Escherichia coli ML35. The class given is functional. Summed up: as §2
Data set [22] concerns Escherichia coli. The data set can be described thus: Microbicidal activity against Escherichia coli ML35 at <=8 ug/ml in presence of 10% heat-inactivated human serum. The class given is functional, organism-based. Summed up: as §4
The nature of data set [23]: Toxicity in human Erythrocyte assessed as hemolysis at 100 ug/ml. The class given is cell-based. Put shortly: (§6)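 Erythrocytes from EDTA-anticoagulated human donor blood were washed in PBS or PiBS containing 4 mM EDTA, then resuspended without EDTA at 2% (vol/vol). Cells were incubated with peptide (0.3–100 μg/ml final) for 1 h at 37°C, with or without 10% autologous serum. Supernatant A405 was expressed relative to 1% Nonidet P-40 lysis.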

Data set [24] can be described thus: Toxicity in human Erythrocyte assessed as hemolysis at 100 ug/ml in presence of 10% serum. The class given is cell-based. Summed up:
as §6

Data set [25] has as its system Staphylococcus aureus. Kind of data set: Microbicidal activity against Staphylococcus aureus 502a in presence of 0.8 mM Magnesium ions. The class given is functional, organism-based.
For data set [26], the system named is Hs68. The data set can be described thus: Cytotoxicity against human HS68 cells at <=100 ug/ml by MTT assay in presence of 0.4% FBS. The class given is cell-based. Summed up:
as §1

The test system of data set [27] is Hs68. The data set can be described thus: Cytotoxicity against human HS68 cells at <=100 ug/ml by MTT assay in presence of 10% FBS. The class given is cell-based. Put shortly: as §1

Beta-galactosidase (Escherichia coli), sequence (Q8VNN2 whole entry, looked up): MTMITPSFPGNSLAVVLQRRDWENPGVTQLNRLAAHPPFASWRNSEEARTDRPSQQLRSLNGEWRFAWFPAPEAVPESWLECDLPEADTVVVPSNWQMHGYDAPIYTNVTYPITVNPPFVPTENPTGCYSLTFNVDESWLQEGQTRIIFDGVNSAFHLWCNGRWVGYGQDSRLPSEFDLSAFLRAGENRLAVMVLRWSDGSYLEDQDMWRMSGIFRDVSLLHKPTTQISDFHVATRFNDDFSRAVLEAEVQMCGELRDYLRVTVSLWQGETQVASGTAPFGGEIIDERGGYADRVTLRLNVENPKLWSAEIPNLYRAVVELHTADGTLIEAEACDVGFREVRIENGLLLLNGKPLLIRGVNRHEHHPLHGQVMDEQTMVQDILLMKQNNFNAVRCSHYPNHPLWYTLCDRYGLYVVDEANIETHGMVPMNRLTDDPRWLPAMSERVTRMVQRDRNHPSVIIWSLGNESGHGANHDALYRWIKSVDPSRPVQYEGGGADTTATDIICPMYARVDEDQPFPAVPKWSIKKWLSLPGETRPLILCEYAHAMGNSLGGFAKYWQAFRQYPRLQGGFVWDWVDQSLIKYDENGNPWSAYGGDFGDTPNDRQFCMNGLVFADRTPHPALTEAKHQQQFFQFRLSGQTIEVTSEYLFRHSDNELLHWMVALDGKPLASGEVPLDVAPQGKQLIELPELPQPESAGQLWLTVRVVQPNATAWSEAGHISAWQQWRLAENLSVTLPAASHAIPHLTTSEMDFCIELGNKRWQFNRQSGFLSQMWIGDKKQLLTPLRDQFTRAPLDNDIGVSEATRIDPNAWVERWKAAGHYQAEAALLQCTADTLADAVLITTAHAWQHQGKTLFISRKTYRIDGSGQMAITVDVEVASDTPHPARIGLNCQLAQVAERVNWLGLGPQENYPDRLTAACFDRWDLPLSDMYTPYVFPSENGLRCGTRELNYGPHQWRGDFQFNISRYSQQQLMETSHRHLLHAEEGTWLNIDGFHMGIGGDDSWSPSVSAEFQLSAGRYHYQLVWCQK

`CC(C)C[C@H](NC(=O)[C@H](CCCNC(=N)N)NC(=O)CNC(=O)CNC(=O)[C@@H](N)CCCNC(=N)N)C(=O)N[C@H]1CSSC[C@@H](C(=O)N[C@H](C(=O)NCC(=O)N[C@@H](CCCNC(=N)N)C(N)=O)C(C)C)NC(=O)[C@H](C(C)C)NC(=O)[C@@H]2CSSC[C@H](NC(=O)[C@H](Cc3ccc(O)cc3)NC1=O)C(=O)N[C@@H](CCCNC(=N)N)C(=O)N[C@@H](CCCNC(=N)N)C(=O)N[C@@H](CCCNC(=N)N)C(=O)N[C@@H](Cc1ccccc1)C(=O)N2`: the Activity entry in [1] was “Toxic”; in data set [5] it was 0.8 µg/mL; in [12] it was “Toxic”; in data set [23], “Toxic”; in [24], “Toxic”; in data set [26], “Toxic”. Besides, the result in [2], in data set [4], in data set [7], in data set [8], in data set [10] and in data set [11] was Active. The outcome in data set [13], in data set [17], in data set [18], in data set [19] and in data set [25] was Active. Further, in [3], the “Selectivity Index” value was 2. Moreover, the figures for the MMC in data set [6], in [20] and in data set [21] were 0.4 µg/mL, 0.8 µg/mL and 1 µg/mL, respectively. Besides, the result in [9] and in [22] was inactive. In addition, the inhibition (as a rule, the relative decrease from the control value, in per cent) in [14] was “Dose-dependent effect”; in [15], 36%. Also, the FC in [16] is on record as more than 3.
Turning to `CC[C@H](C)[C@@H]1NC(=O)[C@@H]2CSSC[C@H](NC(=O)[C@H](CCCNC(=N)N)NC(=O)[C@@H]3CSSC[C@H](NC1=O)C(=O)N[C@@H]([C@@H](C)O)C(=O)N[C@@H](CCCNC(=N)N)C(=O)NCC(=O)N[C@@H](Cc1ccccc1)C(=O)N3)C(=O)N[C@@H](CC(C)C)C(=O)N[C@H]1CSSC[C@H](NC(=O)[C@H](C(C)C)NC(=O)CNC(=O)[C@H](CCCNC(=N)N)NC(=O)[C@H](CCCNC(=N)N)NC1=O)C(=O)N[C@@H](CCCNC(=N)N)C(=O)N2`, the Activity in data set [5] is 5.5 µg/mL; in data set [27] it was “Non-toxic”; in data set [24] it was “Non-toxic”; in data set [26] it was “Non-toxic”.
